# Measurements taken from PubChem BioAssay AID624064 (Broad Institute, 2012).
# Active and inactive are the calls of the source.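 How the source made its calls: active means fitted curve reaching 35% inhibition at both 405 and 600 nm absorbance, in duplicate, within twice the top valid dose; inactive means the rest, including signal rising instead of falling.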
# How the values were obtained:
# [1] = system: P. aeruginosa growth with EDDHA, OD600, 24-30 h; assay: P. aeruginosa growth delay under iron chelation, dose response, whole organism, OD600, EDDHA, dry powder, set 7 (AID 624064)
# Method in brief: (§1)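 Assay system: P. aeruginosa ATCC 15692 cells; input: final inoculum OD600 0.0000005; detection: absorbance at 600 nm (optical density); timing: 24-30 h exposure at 37 °C; medium: succinate M9, pH 7.0, 2 µM EDDHA final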
# [2] = as above; conditions: P. aeruginosa growth with EDDHA, OD600, 24-30 h; at 120 µM (top of the series)
# Method in brief: as §1
SMILES,AC35 [1],"activity change, negative = inhibition [2]"
CCCCC(C#N)c1ccc(F)cc1 (stereo not given),> 120 µM (inactive),
N#Cc1cccc(C(C#N)c2ccc(F)cc2)n1 (stereo not given),,-25.4% (inactive)
N#CC(c1ccc(Cl)cc1)c1ccccn1 (stereo not given),,-30.8% (inactive)
COCCOCCC(C#N)c1ccc(F)cc1 (stereo not given),,-18.1% (inactive)
CCCCC(C#N)c1ccc(Cl)cn1 (stereo not given),,-2.96% (inactive)
COCCC(C#N)c1ccc(F)cc1 (stereo not given),,-1.09% (inactive)
COCCOCCC(C#N)c1ccc(Cl)cc1 (stereo not given),,2.11% (inactive)
CCCCC(c1ccc(Cl)cc1)c1nn[nH]n1 (stereo not given),,-5.82% (inactive)
N#CC(c1ccc(Cl)cc1)N1CCCC1 (stereo not given),,-7.6% (inactive)
COCCNC(C#N)c1ccc(Cl)cc1 (stereo not given),,-0.512% (inactive)
CCCCC(C#N)c1ccccn1 (stereo not given),,11% (inactive)
CN(C)CCCC(C#N)c1ccc(Cl)cc1 (stereo not given),,-12.9% (inactive)
COCCC(C#N)c1ccc(Cl)cc1 (stereo not given),,-16.8% (inactive)
Clc1ccc(C(c2cccc(Cl)n2)c2nn[nH]n2)cc1 (stereo not given),,11.3% (inactive)
N#CC(c1ccc(F)cc1)c1cccc(Cl)n1 (stereo not given),,-35.8% (inactive)
N#CC(c1ccc(C(F)(F)F)c(Cl)n1)c1ccccc1OC(F)(F)F (stereo not given),,-8.43% (inactive)
CCCCC(C#N)c1ccc(F)cn1 (stereo not given),,-4.82% (inactive)
CCCCC(C#N)c1ccc(Cl)cc1 (stereo not given),,13.2% (inactive)
CN(C)CCCC(C#N)c1ccc(F)cc1 (stereo not given),,-34.3% (inactive)
N#CC1c2ccc(Cl)cc2CCc2cccnc21 (stereo not given),,31.2% (inactive)
